Source: PubChem (Johns Hopkins Ion Channel Center)
Shown are actives, neighbours in structure and some others; about 3.1% of the full set was active somewhere.
KCNQ1 act: potentiators or activators of KCNQ1 channel, primary screen, cell-based, thallium flux, high-throughput | 310,000 tested, 0.35% active | Potassium voltage-gated channel subfamily KQT member 1 (Homo sapiens), P51787 | CHO-K1 KCNQ1, thallium flux FluxOR fluorescence; stronger effect = higher value | B-score at 10 µM;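 active = fluorescence ratio B-score, a plate-corrected score, at least three library SD, with initial intensity B-score within 5 SD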
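Medium – assay buffer, equal DMSO in all wells · Material – CHO-K1 cell line with stable KCNQ1 potassium channel expression · Signal – kinetic FluxOR thallium fluorescence, 10-s 1-Hz baseline, 110-s post-stimulus read · Compound – single concentration per compound, DMSO matched to controls · Schedule – 37 °C overnight plating, 90-min dark dye load, 20-min compound pretreatment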
KCNK9 block: KCNK9 potassium channel inhibitors, primary screen, HEK293 cells, thallium flux; Potassium channel subfamily K member 9 (Homo sapiens), Q9NPC2; FluxOR thallium flux fluorescence; stronger effect = lower value; B-score at 10 µM; 310,000 tested, 1.2% active;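 active = ratio B-score over 3 SD below the library mean, with starting fluorescence within 5 SD of its mean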;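 note: negative B-score means less thallium flux so channel inhibition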
KCNK3 block: human KCNK3 channel inhibitors, primary screen, CHO cells, FluxOR thallium flux, B-score; FluxOR fluorescence; stronger effect = lower value; B-score at 10 µM; 340,000 tested, 0.84% active; AID 602410, 2012;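 active = B-score under library mean minus 4 SD, starting fluorescence ratio at most library mean plus 5 SD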;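 note: more negative B-score means stronger inhibition of thallium flux through KCNK3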
KCNQ1 block: inhibitors of human KCNQ1 channel, primary screen, cell-based, thallium flux, high-throughput; 310,000 tested, 1.3% active; Potassium voltage-gated channel subfamily KQT member 1 (Homo sapiens), P51787; AID 2642, 2010; B-score at 10 µM; CHO-K1 KCNQ1, FluxOR thallium flux fluorescence; stronger effect = higher value;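 active = compounds whose thallium flux B-score, printed positive for inhibition, exceeds three library SD while starting fluorescence stays within three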;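 note: channel opened by potassium depolarization with thallium stimulus after 20 min compound exposure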
hERG rescue: hERG rescue from dofetilide block, primary screen, cell-based, CHO-hERG, FluxOR thallium flux, dofetilide IC70. 310,000 tested, 0.51% active. activation (rescue from dofetilide block), less the hit threshold, % at 10 µM. dofetilide IC70 present. AID 1511, 2009;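 active = activation above the mean of controls blocked by dofetilide plus 5 SD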;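 note: thallium influx through hERG after potassium depolarization seen as dye fluorescence rise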
KCNK9 block conf: KCNK9 potassium channel inhibitors, confirmation, HEK293 cells, thallium flux, duplicate | 4,900 tested, 43% active | FluxOR thallium flux fluorescence | inhibition, % at 10 µM | AID 492992, 2010 | shares compounds with KCNK9 block;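 active = thallium signal inhibited by more than 5 SD of the compound-free buffer control wells, on both duplicate plates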
Kir2-1 spec: mouse Kir2.1 channel inhibition, confirmation, selectivity assay for KCNK9 modulator project, cell-based, HEK293, thallium flux | shares compounds with KCNK9 block | Kir2.1 cells, FluxOR thallium flux fluorescence | inhibition, % at 10 µM | 4,900 tested, 4% active | AID 492993, 2010;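 active = thallium signal drop more than 5 SD beyond the mean of the no-compound control wells, seen in both duplicate plates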;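 note: signal is fluorescence rise after thallium addition divided by baseline fluorescence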
HEK293 Tl ctr: thallium flux in non-induced HEK293 cells, confirmation, counter-screen for KCNK9 inhibitor project, cell-based, second counter screen, non-induced KCNK9-HEK293; FluxOR thallium flux; 4,900 tested, 40% active; AID 492997, 2010; shares compounds with KCNK9 block; inhibition, % at 10 µM;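 active = thallium signal drop beyond 5 SD of the untreated control mean, on both duplicate plates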
Of the large screens only hits and unclear results are named; the others gave an inactive call (follow-up assays come after a bar, where shown).

CN1C(=O)C2C3c4ccccc4C(c4ccccc43)[C@@H]2C1=O (stereo partly specified)	none
COc1ccc(OC)c(NC(=O)CCNS(=O)(=O)c2cc(Br)cnc2N)c1	none
O=[N+]([O-])c1ccc(COc2ccc(CNc3ccccc3)cc2)cc1	none
C/C=C1\COC(C(=O)NCc2ccccc2)(C(F)(F)F)C=C1C=C1CCCCC1 (stereo unspecified)	KCNQ1 block 7 | KCNK9 block conf inactive | Kir2-1 spec inactive | HEK293 Tl ctr inactive
COc1ccc(CCN(C)C(=O)COc2ccc(C(=O)c3ccccc3)cc2)cc1OC	none
Cc1nn(Cc2ccc([N+](=O)[O-])cc2)c(=O)n1N(C)c1ncc(C(F)(F)F)cc1Cl	none
CC/C(=N\NC(=S)Nc1cccc(C)c1)c1ccccc1	KCNQ1 act 12, hERG rescue 6.9 | KCNK9 block conf inactive | Kir2-1 spec inactive | HEK293 Tl ctr inactive
C#CCOc1ccc(CNC[C@H]2O[C@@H](n3cnc4c(N)ncnc43)[C@H](O)[C@@H]2O)cc1	none (no result: KCNQ1 act, KCNK9 block, KCNQ1 block, hERG rescue)
Cc1ccc(-c2ccc(SCC(=O)N3CCCc4ccccc43)nn2)cc1	none (no result: KCNK3 block) | KCNK9 block conf inactive | Kir2-1 spec inactive | HEK293 Tl ctr inactive
CC(C)Cn1c2c(c(O)c(C(=O)Nc3ncccc3O)c1=O)CCCC2	KCNK9 block -9.7 | KCNK9 block conf 55% | Kir2-1 spec inactive | HEK293 Tl ctr 40%
CCN(C(=O)CSc1ncccc1C(=O)Oc1cccc([N+](=O)[O-])c1)c1cccc(C)c1	KCNK9 block -18.6 | KCNK9 block conf 52.0% | Kir2-1 spec inactive | HEK293 Tl ctr 28.0%
Cc1nn(Cc2ccc(C(=O)N/N=C/c3ccncc3)o2)c(C)c1Cl	none
CN(CC(=O)Nc1ccc(Cl)cc1)C(=O)CCc1c[nH]c2ccccc12	none
CCCn1cc(C(=O)N(C)C2CCCN(Cc3ccccc3F)C2)c(C)n1 (stereo unspecified)	none
O=C(Nc1cccc(C(=O)N2CCOCC2)c1)c1ccccc1Cl	none
CC(C)COc1ccc(C(=O)N(CC(=O)Nc2ccccc2C(F)(F)F)Cc2ccco2)cc1	none | KCNK9 block conf inactive | Kir2-1 spec inactive | HEK293 Tl ctr inactive
O=c1c(-c2cccc([N+](=O)[O-])c2)[n+]([O-])c2ccccc2n1O	none
Cc1ccc(C)c(C(=O)COC(=O)c2ccc(Br)o2)c1	KCNK9 block -8.7 | KCNK9 block conf 36.5% | Kir2-1 spec inactive | HEK293 Tl ctr inactive
Cc1cccc(OCC(=O)Nc2ccccc2N2CCN(C(=O)C(C)C)CC2)c1C	none
CCCCCCNC(=O)c1cccc(-c2ccc(C)c3ccccc23)n1	none | KCNK9 block conf inactive | Kir2-1 spec inactive | HEK293 Tl ctr inactive
COc1cc(OC)nc(Oc2ccccc2C(=O)Oc2ccc(F)cc2Cl)n1	KCNK9 block -9.1 | KCNK9 block conf 59% | Kir2-1 spec inactive | HEK293 Tl ctr 39%
Cc1cccn2cc(CSc3nnc(Nc4ccc(C(C)C)cc4)s3)nc12	none | KCNK9 block conf inactive | Kir2-1 spec inactive | HEK293 Tl ctr inactive
CC(O)CNc1nc(N)[nH]c(=O)c1N=Nc1ccccc1 (stereo unspecified)	none (no result: KCNQ1 act, KCNK9 block, KCNQ1 block, hERG rescue)
Cc1ccc(C(=O)CN2CCN(c3ccccn3)CC2)c(C)c1	none
O=C(Nc1cc(Sc2ccccn2)cc([N+](=O)[O-])c1)c1cccc(Cl)c1	KCNK9 block -10, KCNQ1 block 7 | KCNK9 block conf 41% | Kir2-1 spec inactive | HEK293 Tl ctr 40%
COc1cccc(NC(=O)CN2C(=O)c3cccnc3Oc3ccc(Cl)cc32)c1	none
CC1(C)CC2CC(C)(CN2C(=O)c2cc(-c3ccc(O)cc3)on2)C1 (stereo unspecified)	none
O=C1/C(=C/c2ccco2)SC(=S)N1CCC(=O)N1CCCCC1CCO (stereo unspecified)	none
C[C@@H](C(=O)N1CCN(Cc2ccc3c(c2)OCO3)CC1)n1nnc2ccccc2c1=O	none
COc1ccc(/C=N/NC(=O)C2COc3ccccc3O2)cc1OC (stereo unspecified)	none
CCOc1ccc(N(C)Cc2cc(=O)oc3ccc(OCC)cc23)cc1	KCNK9 block -11.4 | KCNK9 block conf 42.5% | Kir2-1 spec inactive | HEK293 Tl ctr 32.5%
CSc1ccccc1NC(=O)c1ccc(CN2CCOCC2)cc1	KCNK9 block -10.6 | KCNK9 block conf inactive | Kir2-1 spec inactive | HEK293 Tl ctr inactive
O=C(O)c1c(C(=O)N2N=C3/C(=C/c4ccccc4)CCCC3C2c2ccccc2)cccc1[N+](=O)[O-] (stereo unspecified)	none
COCCn1c(SCC(=O)Nc2ccc3[nH]c(=O)[nH]c3c2)nc2ccccc21	none (no result: KCNQ1 act, KCNK9 block, KCNQ1 block, hERG rescue)
O=C(CCCOc1ccc(Cl)cc1Cl)N1CCc2ccccc2C1	none | KCNK9 block conf inactive | Kir2-1 spec inactive | HEK293 Tl ctr inactive
Cc1cccc(-n2nc(C(=O)c3ccco3)cc(-c3nc4ccccc4[nH]3)c2=N)c1	KCNQ1 block 10 | KCNK9 block conf inactive | Kir2-1 spec inactive | HEK293 Tl ctr inactive
COc1ccccc1C1C(C(C)=O)=C(O)C(=O)N1c1ccc(O)cc1 (stereo unspecified)	none
COc1cccc(CNC(=O)C(Cc2ccccc2)n2cccc2)c1 (stereo unspecified)	none | KCNK9 block conf inactive | Kir2-1 spec inactive | HEK293 Tl ctr inactive
CCN(c1ccccc1)S(=O)(=O)c1ccc(Cl)c(C(=O)NC2CCN(Cc3ccccc3)CC2)c1	none (no result: KCNQ1 act, KCNK9 block, KCNQ1 block, hERG rescue)
COc1ccc(NC(=O)C23CC4CC(C2)CC(c2ccc(C)cc2)(C4)C3)cc1	none | KCNK9 block conf inactive | Kir2-1 spec inactive | HEK293 Tl ctr inactive
Cn1nc(-c2ccccc2)c(CN2CCN(c3ncccn3)CC2)c1Cl	none | KCNK9 block conf inactive | Kir2-1 spec inactive | HEK293 Tl ctr inactive
CN(C)N1C(=O)/C(=C/c2ccco2)SC1=Nc1ccccc1	none
